Measurements taken from ChEMBL document CHEMBL2034857, “Discovery of the macrocycle (9E)-15-(2-(pyrrolidin-1-yl)ethoxy)-7,12,25-trioxa-19,21,24-triaza-tetracyclo[18.3.1.1(2,5).1(14,18)]hexacosa-1(24),2,4,9,14(26),15,17,20,22-nonaene (SB1578), a potent inhibitor of janus kinase 2/fms-like tyrosine kinase-3 (JAK2/FLT3) for the treatment of rheumatoid …” (J Med Chem, 2012).
Converted amounts (≈) assume the structure as drawn.

Legend:
Mus musculus [1] = assay: Antiarthritic activity in po dosed B10/R3 mouse immunized with bovine type2 collagen in Freund's complete adjuvant assessed as inhibition of increase in clinical arthritic scores administered bid for 10 days measured for 10 days; assay type: functional, organism-based
[2] = Selectivity ratio of IC50 for recombinant CDK2 to IC50 for recombinant JAK2
[3] = Selectivity ratio of IC50 for recombinant JAK1 to IC50 for recombinant JAK2
[4] = Selectivity ratio of IC50 for recombinant JAK3 to IC50 for recombinant JAK2
Mus musculus [5] = assay: Antiarthritic activity in B10/R3 mouse immunized with bovine type2 collagen in Freund's complete adjuvant assessed as inhibition of increase in clinical arthritic scores at 0.1 mg/kg, po administered bid for 10 days measured for 10 days; assay type: functional; conditions: B10/R3, 240 h
[6] = Thermodynamic solubility of the compound at pH 7; assay type: physicochemical; conditions: buffer, read-out: Therm_solubility
In short: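 The citrate salt (~5 mg) was made up at 5 mg/mL in pH-buffered solution, in triplicate. It was shaken 24 h at 600 rpm at room temperature, filtered (0.4 μm) and the final pH recorded. The filtrate was diluted in acetonitrile/water (1:1), centrifuged and quantified by HPLC-UV. Two determinations were made on two different batches.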

## C1=C/COCc2cc(ccc2OCCN2CCCC2)Nc2nccc(n2)-c2ccc(o2)COC/1 (mixture of isomers)
Mus musculus [1]
  inhibition: Dose-dependent effect
[2]
  Ratio IC50: 152
[3]
  Ratio IC50: 58
[4]
  Ratio IC50: 93

## C[C@@H]1C[C@H]2[C@@H]3CCC4=CC(=O)C=C[C@]4(C)[C@@]3(F)[C@@H](O)C[C@]2(C)[C@@]1(O)C(=O)CO [DEXAMETHASONE]
Mus musculus [5]
  inhibition in vivo at 0.1 mg/kg: 63%

## C1=C/COCc2cc(ccc2OCCN2CCCC2)Nc2nccc(n2)-c2cccc(c2)COC/1 [PACRITINIB]
[6]
  solubility thermodynamic: 150 µg/mL (≈ 317 µM)
